Experimental data: PMC6426446 (Bioorganic & medicinal chemistry, 2010)
Entries after “also recorded” stand apart in the source; their conditions may differ.

Assays:
[1] = biological target: NADH-ubiquinone oxidoreductase (mitochondrial complex I) (Bos taurus, UniProt P03887+P17694+P42026); assay: NADH-ubiquinone; type: biochemical, bovine; conditions: compared with 12
[2] = Stability of purified compound; type: physicochemical
[3] = test system: CRL-2365 (brain glioblastoma); assay: MTT assay CRL-2365; type: cell-based; conditions: Homo sapiens, read-out: IC50 MTT assay CRL-2365
Summary of the method: (§1)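 Standard MTT growth-inhibition assay with DMSO as vehicle. CRL-2365 and CRL-2366 were kept in DMEM; MCF-7, A549 and mouse 3LL in RPMI-1640. Both media carried 10% fetal bovine serum, penicillin G (100 U/mL) and streptomycin (100 μg/mL). MCF-10A breast cells were grown in Mammary Epithelial Growth Medium.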

[4] = test system: CRL-2366 (DNA repair deficient brain glioblastoma); assay: MTT assay CRL-2366; type: cell-based; conditions: Homo sapiens, read-out: IC50 MTT assay CRL-2366
Summary of the method: as §1

[5] = test system: cultured human and mouse cell lines; assay: MTT assay, all tested cell lines; type: cell-based
Summary of the method: as §1

[6] = test system: MCF-7 human breast carcinoma cells; assay: Lactate assay; type: cell-based; conditions: MCF-7 cells, 3 h, varying concentrations
Summary of the method: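 MCF-7 cells seeded at 2 × 10^5 per well and grown 24 h (about 50% confluence). Wells rinsed with pre-warmed Krebs-Ringer buffer, then exposed for 3 h to test compound in buffer against buffer-only controls. Supernatant lactate measured as absorbance change at 363 nm and converted using extinction coefficient 9.1 mM−1 cm−1. Three determinations per point; experiments repeated at least three times.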

[7] = biological target: NADH oxidase (complexes I, III and IV) (Bos taurus, UniProt P03887+P17694+P42026); assay: NADH oxidase activity in bovine heart submitochondrial particles; type: biochemical; conditions: bovine heart SMP
NADH fumarate reductase = conditions: cited from earlier work

Sequence of NADH oxidase (complexes I, III and IV) (P03887 whole entry): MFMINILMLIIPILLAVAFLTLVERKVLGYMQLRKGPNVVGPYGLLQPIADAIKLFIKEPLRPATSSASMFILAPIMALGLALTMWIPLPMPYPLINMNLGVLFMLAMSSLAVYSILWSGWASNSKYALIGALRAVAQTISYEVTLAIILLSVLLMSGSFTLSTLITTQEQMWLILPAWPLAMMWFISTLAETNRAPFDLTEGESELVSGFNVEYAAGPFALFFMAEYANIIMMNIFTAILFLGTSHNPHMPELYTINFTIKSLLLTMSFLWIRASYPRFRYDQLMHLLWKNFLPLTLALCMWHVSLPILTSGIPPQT
Sequence of NADH oxidase (complexes I, III and IV) (P42026 38-216): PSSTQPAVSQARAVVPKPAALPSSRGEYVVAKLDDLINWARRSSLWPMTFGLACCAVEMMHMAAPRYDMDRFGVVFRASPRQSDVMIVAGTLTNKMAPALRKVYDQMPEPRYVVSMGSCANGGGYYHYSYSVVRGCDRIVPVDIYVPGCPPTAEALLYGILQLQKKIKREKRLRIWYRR
Sequence of NADH oxidase (complexes I, III and IV) (P17694 34-463): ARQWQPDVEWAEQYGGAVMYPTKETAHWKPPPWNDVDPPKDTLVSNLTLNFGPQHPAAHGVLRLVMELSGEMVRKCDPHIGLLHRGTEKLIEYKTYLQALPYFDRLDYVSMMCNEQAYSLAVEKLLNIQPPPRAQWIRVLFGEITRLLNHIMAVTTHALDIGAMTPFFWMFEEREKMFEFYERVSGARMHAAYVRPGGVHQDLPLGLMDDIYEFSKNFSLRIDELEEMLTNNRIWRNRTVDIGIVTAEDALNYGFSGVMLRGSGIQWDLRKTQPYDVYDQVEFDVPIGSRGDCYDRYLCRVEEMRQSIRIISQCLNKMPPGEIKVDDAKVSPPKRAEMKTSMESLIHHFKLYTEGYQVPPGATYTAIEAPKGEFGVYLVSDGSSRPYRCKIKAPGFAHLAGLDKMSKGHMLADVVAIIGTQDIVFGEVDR
Sequence of NADH-ubiquinone oxidoreductase (mitochondrial complex I) (P03887 whole entry): as the sequence (P03887 whole entry) above
Sequence of NADH-ubiquinone oxidoreductase (mitochondrial complex I) (P42026 38-216): as the sequence (P42026 38-216) above
Sequence of NADH-ubiquinone oxidoreductase (mitochondrial complex I) (P17694 34-463): as the sequence (P17694 34-463) above

Row | SMILES | IC50 [3] [µM] | IC50 [4] [µM] | Stimulation of lactate production (in words) [6] | other results
1 | CCCCCCCCC(C)(O)CCc1[nH]c(=O)c(C)c(O)c1C (racemic) [Compound 21, (rac)-6-[3-Hydroxy-3-methylundecyl]-3,5-dimethyl-4-hydroxypyridin-2-one] |  |  |  | Potency relative to 12 as inhibitor of NADH-ubiquinone oxidoreductase [1]: more than 10 fold; Stability after purification by preparative thin layer chromatography [2]: rather unstable
2 | CCCCCCCCC(C)(O)CCc1oc(=O)c(C)c(O)c1C (racemic) [Compound 12, (rac)-6-[3-Hydroxy-3-methylundecyl]-3,5-dimethyl-4-hydroxypyran-2-one] | > 31 | > 31 |  | 
3 | CCCCCCCCC(C)(O)CCc1oc(C)c(C)c(=O)c1C (racemic) [Compound 18, (rac)-2-[3-Hydroxy-3-methylundecyl]-3,5,6-trimethyl-4H-pyran-4-one] |  |  |  | Cytotoxicity (in words) [5]: no cytotoxicity
4 | CCCCCCCC[C@](C)(O)CCc1oc(=O)c(C)c(O)c1C [Compound 14, (S)-6-[3-Hydroxy-3-methylundecyl]-3,5-dimethyl-4-hydroxypyran-2-one] | > 31 | > 31 | weakly stimulated | 
5 | CCCCC(O)Cc1oc(OC)c(C)c(=O)c1C (stereo not shown) [Compound 22, 2-(2-Hydroxyhexyl)-6-methoxy-3,5-dimethyl-4H-pyran-4-one] |  |  | weakly stimulated | Inhibition of mitochondrial respiratory chain function (in words) [7]: did not inhibit; also recorded: no inhibitory activity
6 | COc1oc(CC(O)CCCCCOc2ccc(-c3ccccc3)cc2)c(C)c(=O)c1C (stereo not shown) [Compound 30, 2-[2-Hydroxy-7-(4-phenyl)phenoxyheptyl]-6-methoxy-3,5-dimethyl-4H-pyran-4-one] |  |  | strongly stimulated | 
7 | CCCCCCCCCC(O)Cc1oc(OC)c(C)c(=O)c1C (stereo not shown) [Compound 1, 2-(2-Hydroxyundecyl)-6-methoxy-3,5-dimethyl-4H-pyran-4-one] |  |  | strongly stimulated | Inhibitory activity toward NADH fumarate reductase (in words) (NADH fumarate reductase): strong inhibitory activity
8 | CCCCCCCC[C@](C)(O)CCc1oc(OC)c(C)c(=O)c1C [Compound 17, (S)-2-[3-Hydroxy-3-methylundecyl]-6-methoxy-3,5-dimethyl-4H-pyran-4-one] |  |  | strongly stimulated | 
9 | CCCCCCCC[C@@](C)(O)CCc1oc(=O)c(C)c(O)c1C [Compound 13, (R)-6-[3-Hydroxy-3-methylundecyl]-3,5-dimethyl-4-hydroxypyran-2-one] | > 31 | > 31 |  | 
